Experimental data as given in ChEMBL document CHEMBL1121584, “Soft drugs. 3. A new class of anticholinergic agents” (J Med Chem, 1980).

Experiments:
Felis catus [1] = species: Felis catus; assay: acetylcholine antagonist effect of compound on cat blood pressure at concentration 5.7*10e-7 in 21 min; type: functional
Outline: (§1)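 Adult cats under ip α-chloralose (80 mg/kg) plus pentobarbitone (6 mg/kg), bilaterally vagotomized and artificially respired. Carotid blood pressure was recorded. An iv acetylcholine dose giving 70–80% of maximal vasodepressor response was used. After iv test drug, acetylcholine responses were checked at 1 min and then every 2–3 min and expressed as % of control. Doses were given in mol/kg, escalating after recovery.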

Cavia porcellus [2] = species: Cavia porcellus; assay: Antihistamine activity was measured by the guinea pig ileum test.; type: functional; conditions: Cavia porcellus, Ileum; read-out: pA2 (converted)
Outline: (§2)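 Guinea pig ileum strips, McEwan's solution, Carbogen, 37 °C, 1 g tension. Cumulative histamine concentration-response curves were recorded before and after 15–20 min equilibration with rising antagonist concentrations. pA2 came from dose ratios of mean curves.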

Felis catus [3] = species: Felis catus; assay: acetylcholine antagonist effect of compound on cat blood pressure at concentration 5.7*10e-7 in 3 min; type: functional; outline: as §1
Felis catus [4] = species: Felis catus; assay: acetylcholine antagonist effect of compound on cat blood pressure at concentration 5.7*10e-8 in 4 min; type: functional
Outline: (§3)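 Adult cats anesthetized ip with α-chloralose (80 mg/kg) plus sodium pentobarbitone (6 mg/kg), bilaterally vagotomized, artificially respired. Carotid arterial pressure recorded. Drugs given iv via brachial vein. Acetylcholine dose giving 70-80% of maximal vasodepressor response used throughout. Test drug injected, acetylcholine response checked 1 min later, then every ~2-3 min. Value is % of control vasodepressor response to acetylcholine.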

Felis catus [5] = species: Felis catus; assay: acetylcholine antagonist effect of compound on cat blood pressure at concentration 5.7*10e-7 in 15 min; type: functional; outline: as §1
Felis catus [6] = species: Felis catus; assay: acetylcholine antagonist effect of compound on cat blood pressure at concentration 5.7*10e-8 in 8 min; type: functional; outline: as §3
Felis catus [7] = species: Felis catus; assay: acetylcholine antagonist effect of compound on cat blood pressure at concentration 5.7*10e-7 in 12 min; type: functional; outline: as §1
Felis catus [8] = species: Felis catus; assay: acetylcholine antagonist effect of compound on cat blood pressure at concentration 5.7*10e-7 in 24 min; type: functional; outline: as §1
Felis catus [9] = species: Felis catus; assay: acetylcholine antagonist effect of compound on cat blood pressure at concentration 5.7*10e-7 in 9 min; type: functional; outline: as §1
Felis catus [10] = species: Felis catus; assay: acetylcholine antagonist effect of compound on cat blood pressure at concentration 5.7*10e-8 in 6 min; type: functional; outline: as §3
Felis catus [11] = assay: acetylcholine antagonist effect of compound on cat blood pressure at concentration 5.7*10e-8 mol/kg in 1 min; type: functional; outline: as §1
Felis catus [12] = species: Felis catus; assay: acetylcholine antagonist effect of compound on cat blood pressure at concentration 5.7*10e-8 in 10 min; type: functional; outline: as §1
Cavia porcellus [13] = species: Cavia porcellus; assay: Anticholinergic activity was measured by the guinea pig ileum test.; type: functional; conditions: Cavia porcellus, Ileum; read-out: pA2 (converted)
Outline: (§4)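 Guinea pig whole ileum strips in McEwan's solution, gassed with O2/CO2 95:5, 37 °C organ bath, 1 g tension. Cumulative acetylcholine concentration-response curves were run to constancy, then repeated after 15–20 min equilibration with increasing antagonist concentrations. Mean curves gave dose ratios, from which competitive antagonism and pA2 were derived.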

Felis catus [14] = species: Felis catus; assay: acetylcholine antagonist effect of compound on cat blood pressure at concentration 5.7*10e-7 in 1 min; type: functional; outline: as §1
Felis catus [15] = species: Felis catus; assay: acetylcholine antagonist effect of compound on cat blood pressure at concentration 5.7*10e-7 in 6 min; type: functional; outline: as §1
Felis catus [16] = species: Felis catus; assay: acetylcholine antagonist effect of compound on cat blood pressure at concentration 5.7*10e-7 in 18 min; type: functional; outline: as §1
Felis catus [17] = species: Felis catus; assay: acetylcholine antagonist effect of compound on cat blood pressure at concentration 5.4*10e-8 in 2 min
Canis familiaris [18] = species: Canis familiaris; assay: The hydrolytic kinetics expressed as Kobs was measured in dog plasma at 36 degree C; type: ADME, Canis lupus familiaris
Outline: (§5)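 Fresh dog blood was centrifuged and the upper layer filtered through 0.8 and 0.2 µm membranes. 2 mL plasma samples with gentisic acid internal standard were incubated. 5 µL aliquots taken at intervals were assayed against acid standard curves in methanol. Rates came from acid appearance or quaternary salt loss.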

Felis catus [19] = species: Felis catus; assay: acetylcholine antagonist effect of compound on cat blood pressure at concentration 5.4*10e-8 in 38 min
Felis catus [20] = species: Felis catus; assay: acetylcholine antagonist effect of compound on cat blood pressure at concentration 5.7*10e-9 in 1 min; type: functional; outline: as §3
[21] = Cholinergic potency was expressed in terms of relative activity vs acetylcholine.; type: functional
Felis catus [22] = species: Felis catus; assay: acetylcholine antagonist effect of compound on cat blood pressure at concentration 5.7*10e-8 in 13 min; type: functional; outline: as §1
Canis familiaris [23] = species: Canis familiaris; assay: The hydrolytic kinetics expressed as Kobs was measured in dog plasma at 37 degree C; type: ADME, Canis lupus familiaris; outline: as §5
Felis catus [24] = species: Felis catus; assay: acetylcholine antagonist effect of compound on cat blood pressure at concentration 5.7*10e-8 in 5 min; type: functional; outline: as §3
Felis catus [25] = species: Felis catus; assay: acetylcholine antagonist effect of compound on cat blood pressure at concentration 5.7*10e-8 in 23 min; type: functional; outline: as §1
[26] = Half life period was measured at 37 degree C in dog plasma from d[quant]/dt.; type: ADME, Canis lupus familiaris; outline: as §5
Felis catus [27] = species: Felis catus; assay: acetylcholine antagonist effect of compound on cat blood pressure at concentration 5.7*10e-9 in 7 min; type: functional; outline: as §3
Felis catus [28] = species: Felis catus; assay: acetylcholine antagonist effect of compound on cat blood pressure at concentration 5.4*10e-8 in 33 min
[29] = The hydrolytic kinetics expressed as Kobs was measured at 9.4 pH at 36 degree C; type: ADME; conditions: pH 9.4
Outline: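 Hydrolysis in 0.1 M sodium carbonate-bicarbonate, pH 9.4, ionic strength 0.5 (NaCl added), 36 °C. Kobsd was followed from the rate of acid formation.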

Cavia porcellus [30] = species: Cavia porcellus; assay: Anticholinergic activity was measured by the guinea pig ileum test; c = NA means no activity found at the doses used; type: functional; conditions: read-out: pA2 (converted); outline: as §4
Felis catus [31] = species: Felis catus; assay: acetylcholine antagonist effect of compound on cat blood pressure at concentration 5.7*10e-9 in 2 min; type: functional; outline: as §3
Felis catus [32] = species: Felis catus; assay: acetylcholine antagonist effect of compound on cat blood pressure at concentration 5.4*10e-8 in 44 min
Felis catus [33] = species: Felis catus; assay: acetylcholine antagonist effect of compound on cat blood pressure at concentration 5.4*10e-8 in 28 min
Felis catus [34] = species: Felis catus; assay: acetylcholine antagonist effect of compound on cat blood pressure at concentration 5.7*10e-8 in 18 min; type: functional; outline: as §1
Felis catus [35] = species: Felis catus; assay: acetylcholine antagonist effect of compound on cat blood pressure at concentration 5.7*10e-8 in 9 min; type: functional; outline: as §3
[36] = The hydrolytic kinetics expressed as Kobs was measured at 7.4 pH at 37 degree C; type: ADME; conditions: pH 7.4
Outline: (§6)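 Chemical hydrolysis in 0.5 M potassium phosphate, pH 7.4, 37 °C. Rate was followed by appearance of the acid product or loss of the quaternary salt. Where salt contained amine hydrochloride, initial concentration was taken from final acid after complete hydrolysis. Half-life was estimated from both where resolved.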

Cavia porcellus [37] = species: Cavia porcellus; assay: Antihistamine activity was measured by the guinea pig ileum test; c = NA means no activity found at the doses used; type: functional; outline: as §2
Felis catus [38] = species: Felis catus; assay: acetylcholine antagonist effect of compound on cat blood pressure at concentration 5.7*10e-9 in 4 min; type: functional; outline: as §3
[39] = Half life period was measured at 7.4 pH from d[acid]/dt.; type: ADME; conditions: pH 7.4; outline: as §6
Cavia porcellus [40] = species: Cavia porcellus; assay: Antihistamine activity was measured by the guinea pig ileum test; c = NA means no activity found at the doses used.; type: functional; outline: as §2
[41] = Cholinergic potency was expressed in terms of relative activity vs acetylcholine; c = NA means no activity found at the doses used.; type: functional
Sus scrofa [42] = species: Sus scrofa; assay: The hydrolytic kinetics expressed as Kobs was measured in […] at 37 degree C; type: ADME; conditions: pig
Outline: (§7)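 Hog liver carboxylesterase (EC 3.1.1.1), 2.4 units, with substrate at 5.6×10^-3 mol L-1 in 0.5 M potassium phosphate pH 7.4 containing gentisate internal standard, 37 °C. Rate was taken from acid formation.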

[43] = Half life period was measured at 7.4 pH from d[quant]/dt.; type: ADME; conditions: pH 7.4; outline: as §6
Sus scrofa [44] = species: Sus scrofa; assay: Half life period was measured at 37 degree C in […] from d[acid]/dt.; type: ADME; conditions: pig, in vitro; in the assay text read “esterase” for “plasma”; outline: as §7
Cavia porcellus [45] = species: Cavia porcellus; assay: Anticholinergic activity was measured by the guinea pig ileum test; c = NA means no activity found at the doses used.; type: functional; outline: as §4
Cavia porcellus [46] = species: Cavia porcellus; assay: Anticholinergic activity was measured by the guinea pig ileum test; NA means no activity found at the doses used; type: functional; outline: as §4
[47] = Cholinergic potency was expressed in terms of relative activity vs acetylcholine; NA means no activity found at the doses used.; type: functional

SMILES: CC[N+](CC)(CC)COC(=O)C(c1ccccc1)C1CCCCC1.[Cl-] (stereo unspecified)
- Response (Felis catus [1]): 93%
- Kb (Cavia porcellus [2]): 2000 nM
- Response (Felis catus [3]): 0%
- Response (Felis catus [4]): 50%
- Response (Felis catus [5]): 60%
- Response (Felis catus [6]): 83%
- Response (Felis catus [7]): 43%
- Response (Felis catus [8]): 100%
- Response (Felis catus [9]): 0%
- Response (Felis catus [10]): 67%
- Response (Felis catus [11]): 0%
- Response (Felis catus [12]): 100%
- Kb (Cavia porcellus [13]): 2.51 nM
- Response (Felis catus [14]): 0%
- Response (Felis catus [15]): 0%
- Response (Felis catus [16]): 78%
- Response (Felis catus [17]): 0%

SMILES: CC[N+](CC)(CC)COC(=O)C(c1ccccc1)C1CCCC1 (stereo unspecified) [listing 1 of 2 here]
- Kb (Cavia porcellus [2]): 50.1 nM
- Kb (Cavia porcellus [13]): 3.16 nM

SMILES: C[N+]1(COC(=O)C(c2ccccc2)C2CCCC2)CCCC1.[Cl-] (stereo unspecified)
- K obs (Canis familiaris [18]): 0.00144 min⁻¹
- Response (Felis catus [19]): 88%
- Response (Felis catus [20]): 0%
- Activity [21]: No activity
- Response (Felis catus [22]): 31%
- K obs (Canis familiaris [23]): 0.00168 min⁻¹
- Response (Felis catus [24]): 0%
- Response (Felis catus [25]): 63%
- half-life [26]: 6.5 h
- Response (Felis catus [27]): 100%
- Response (Felis catus [28]): 81%
- K obs [29]: 0.139 min⁻¹
- Kb (Cavia porcellus [30]): 3.98 nM
- Response (Felis catus [31]): 0%
- Response (Felis catus [32]): 88%
- Response (Felis catus [33]): 69%
- Response (Felis catus [34]): 63%
- Response (Felis catus [35]): 0%
- K obs [36]: 0.000578 min⁻¹
- pA2 (Cavia porcellus [37]): No activity
- Response (Felis catus [11]): 0%
- Response (Felis catus [38]): 67%
- half-life [39]: 20 h
- Response (Felis catus [17]): 0%

SMILES: Cn1cc[n+](COC(=O)C(c2ccccc2)C2CCCC2)c1 (stereo unspecified)
- Kb (Cavia porcellus [2]): 501 nM
- Kb (Cavia porcellus [13]): 15.8 nM

SMILES: C[N+]1(COC(=O)C2(c3ccccc3)CC2)CCCC1.[Cl-]
- pA2 (Cavia porcellus [40]): No activity
- K obs [36]: 0.00068 min⁻¹
- Kb (Cavia porcellus [13]): 1580 nM
- half-life [39]: 17 h

SMILES: CCC(C)C(=O)OC[N+]1(C)CCCC1C (stereo unspecified)
- Activity [41]: No activity
- Kb (Cavia porcellus [13]): 12600 nM

SMILES: C[N+]1(COC(=O)C23CC4CC(CC(C4)C2)C3)CCCC1
- Kb (Cavia porcellus [13]): 126 nM

SMILES: CCC(C(=O)OC[N+](CC)(CC)CC)c1ccccc1.[Cl-] (stereo unspecified)
- Kb (Cavia porcellus [2]): 316 nM
- K obs (Sus scrofa [42]): 0.00542 min⁻¹
- K obs (Canis familiaris [23]): 0.00815 min⁻¹
- half-life [26]: 1.4 h
- Kb (Cavia porcellus [13]): 251 nM
- half-life [43]: 2.5 h
- T1/2 (Sus scrofa [44]): 2.1 h
- half-life [39]: 2.6 h

SMILES: CC[N+](CC)(CC)COC(=O)C(c1ccccc1)C1CCCC1 (stereo unspecified) [listing 2 of 2 here]
- pA2 (Cavia porcellus [40]): No activity
- Activity [41]: No activity

SMILES: Cn1cc[n+](COC(=O)C23CC4CC(CC(C4)C2)C3)c1
- Kb (Cavia porcellus [2]): 5010 nM
- Activity [41]: No activity
- Kb (Cavia porcellus [13]): 2000 nM

SMILES: CCC(C)C(=O)OC[N+]12CCC(CC1)CC2 (stereo unspecified)
- pA2 (Cavia porcellus [45]): No activity
- Activity [21]: 1

SMILES: CC1CCC[N+]1(C)COC(=O)C(c1ccccc1)C1CCCC1 (stereo unspecified)
- Kb (Cavia porcellus [2]): 12.6 nM
- Kb (Cavia porcellus [13]): 0.501 nM

SMILES: C[N+]1(C2OC(=O)c3ccccc32)CCCC1 (stereo unspecified)
- pA2 (Cavia porcellus [46]): No activity
- Activity [47]: No activity
